Columns and labels:
Escherichia coli [1] = test: Antibacterial activity against Escherichia coli ATCC 25922 after 18 hrs in presence of NaCl by broth dilution method; type: functional; conditions: ATCC 25922, 18 h
[2] = Cytotoxicity against mouse RAW264.7 cells assessed as cell viability at 2 to 64 uM after 24 hrs by MTT assay relative to control; type: cell-based; conditions: read-out: Activity
Summary of the method: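 MTT viability assay. RAW264.7 or HEK293T cells at (1.0−2.0) × 10^5 per well were exposed to a peptide concentration series for 24 h at 37 °C in 5% CO2. MTT was then added at 0.5 mg/mL final for 4 h; formazan was dissolved in DMSO and read at 570 nm. Results average three independent trials.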

[3] = Antibacterial activity against Salmonella pullorum ATCC 7913 after 24 hrs; type: functional, Salmonella enterica subsp. enterica serovar Pullorum; conditions: Salmonella enterica, ATCC 7913, 24 h
Summary of the method: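 Broth microdilution. Mid-log bacteria in MHB at a final (0.5−1) × 10^5 CFU/mL were mixed with equal volumes of peptide serially diluted in 0.2% BSA. Plates were incubated 24 h at 37 °C and read at A492. MIC is the lowest concentration inhibiting 95% of growth. Each test was repeated at least 3 times.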

Candida albicans [4] = test: Fungicidal activity against Candida albicans 14936 after 96 hrs; type: functional; conditions: Candida albicans, 14936, 96 h; read-out: MFC99.9
Summary of the method: (§1)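 After the 48 h, 28 °C broth microdilution in MOPS-buffered RPMI 1640 (inoculum (0.5−1) × 10^3 CFU/mL), 50 μL from each well was plated on YM agar for a further 48 h at 28 °C. MFC is the lowest concentration killing at least 99.9% of cells. Triplicate, three biological replicates.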

Candida albicans [5] = test: Antifungal activity against Candida albicans cgmcc 2.2086 in presence of NH4Cl by broth dilution method; type: functional
Candida albicans [6] = test: Antifungal activity against Candida albicans cgmcc 2.2086 in presence of KCl by broth dilution method; type: functional
Staphylococcus aureus [7] = test: Antibacterial activity against Staphylococcus aureus ATCC 29213 after 24 hrs; type: functional; conditions: ATCC 29213, 24 h
Summary of the method: (§2)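 Modified NCCLS broth microdilution. Mid-log bacteria at (0.5−1) × 10^5 CFU/mL in MHB were mixed 1:1 with peptide serially diluted in 0.2% BSA and incubated 24 h at 37 °C. Absorbance was read at 492 nm; MIC is the lowest concentration inhibiting 95% of growth. At least 3 repeats.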

Candida albicans [8] = test: Antifungal activity against Candida albicans SP3931 after 48 hrs by broth microdilution method; type: functional; conditions: SP3931, 48 h
Summary of the method: (§3)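 Modified CLSI M27-A2 broth microdilution. Yeast at (0.5−1) × 10^3 CFU/mL in MOPS-buffered RPMI 1640 was mixed 1:1 with peptide serially diluted in 0.2% BSA and incubated 48 h at 28 °C. Absorbance was read at 492 nm; MIC is the lowest concentration inhibiting 95% of growth. Triplicate, three biological replicates.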

Candida albicans [9] = test: Fungicidal activity against fluconazole-resistant Candida albicans 56214 after 96 hrs; type: functional; conditions: Candida albicans, 56214, 96 h; read-out: MFC99.9; summary of the method: as §1
Staphylococcus aureus [10] = test: Antibacterial activity against Staphylococcus aureus ATCC 25923 after 24 hrs; type: functional; conditions: ATCC 25923, 24 h; summary of the method: as §2
Candida albicans [11] = test: Fungicidal activity against Candida albicans SP3931 after 96 hrs; type: functional; conditions: SP3931, 96 h, read-out: MFC99.9; summary of the method: as §1
Candida albicans [12] = test: Antifungal activity against Candida albicans SP3902 after 48 hrs by broth microdilution method; type: functional; conditions: SP3902, 48 h; summary of the method: as §3
Escherichia coli [13] = test: Antibacterial activity against Escherichia coli ATCC 25922 after 18 hrs in presence of KCl by broth dilution method; type: functional; conditions: ATCC 25922, 18 h
Candida albicans [14] = test: Antifungal activity against fluconazole-resistant Candida albicans 56452 after 48 hrs by broth microdilution method; type: functional; conditions: Candida albicans, 56452, 48 h; summary of the method: as §3
Candida albicans [15] = test: Antifungal activity against fluconazole-resistant Candida albicans 17546 after 48 hrs by broth microdilution method; type: functional; conditions: Candida albicans, 17546, 48 h; summary of the method: as §3
Candida tropicalis = test: Antifungal activity against Candida tropicalis cgmcc 2.1975 after 48 hrs by broth microdilution method; type: functional; conditions: cgmcc 2.1975, 48 h
Summary of the method: (§4)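 Modified CLSI M27-A2 broth microdilution. Yeast were suspended in MOPS-buffered RPMI 1640 at a final (0.5−1) × 10^3 CFU/mL and mixed 1:1 with peptide serially diluted in 0.2% BSA. Plates were incubated 48 h at 28 °C and read at A492. MIC is the lowest concentration giving 95% inhibition. Run in triplicate with three biological replicates.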

Escherichia coli [16] = test: Antibacterial activity against Escherichia coli ATCC 25922 after 18 hrs in presence of MgCl2 by broth dilution method; type: functional; conditions: ATCC 25922, 18 h
[17] = system: Staphylococcus epidermidis; test: Bactericidal activity against Staphylococcus epidermidis ATCC 12228; type: functional; conditions: read-out: MBC99.9
Summary of the method: (§5)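 Wells from the 24 h, 37 °C MHB microdilution plates (bacteria at a final (0.5−1) × 10^5 CFU/mL; peptide diluted in 0.2% BSA) were plated on agar and incubated overnight. MBC is the lowest concentration killing >99.9% of cells. Each test was reproduced at least 3 times.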

[18] = Bactericidal activity against Salmonella pullorum ATCC 7913; type: functional, Salmonella enterica subsp. enterica serovar Pullorum; conditions: Salmonella enterica, read-out: MBC99.9; summary of the method: as §5
Candida albicans [19] = test: Antifungal activity against Candida albicans SP3903 after 48 hrs by broth microdilution method; type: functional; conditions: SP3903, 48 h; summary of the method: as §3
Candida albicans [20] = test: Antifungal activity against Candida albicans cgmcc 2.2086 in presence of FeCl3 by broth dilution method; type: functional
Candida albicans [21] = test: Antifungal activity against fluconazole-resistant Candida albicans 56214 after 48 hrs by broth microdilution method; type: functional; conditions: Candida albicans, 56214, 48 h; summary of the method: as §3
Candida parapsilosis [22] = test: Fungicidal activity against Candida parapsilosis cgmcc 2.3989 after 96 hrs; type: functional; conditions: Lodderomyces parapsilosis, cgmcc 2.3989, 96 h; read-out: MFC99.9
Summary of the method: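 Wells from the 48 h, 28 °C RPMI 1640/MOPS microdilution plates were plated on YM agar and incubated a further 48 h at 28 °C. MFC is the lowest concentration killing at least 99.9% of cells. Run in triplicate with three biological replicates.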

Pichia kudriavzevii = test: Antifungal activity against Candida krusei cgmcc 2.1857 after 48 hrs by broth microdilution method; type: functional; conditions: cgmcc 2.1857, 48 h; summary of the method: as §4
Escherichia coli [23] = test: Bactericidal activity against Escherichia coli ATCC 25922; type: functional; conditions: read-out: MBC99.9; summary of the method: as §5
Escherichia coli [24] = test: Antibacterial activity against Escherichia coli ATCC 25922 after 18 hrs in presence of FeCl3 by broth dilution method; type: functional; conditions: ATCC 25922, 18 h
Salmonella typhimurium = test: Bactericidal activity against Salmonella typhimurium ATCC 14028; type: functional, Salmonella enterica subsp. enterica serovar Typhimurium; conditions: Salmonella enterica, read-out: MBC99.9; summary of the method: as §5
Candida albicans [25] = test: Fungicidal activity against fluconazole-resistant Candida albicans 17546 after 96 hrs; type: functional; conditions: Candida albicans, 17546, 96 h; read-out: MFC99.9; summary of the method: as §1
Candida albicans [26] = test: Antifungal activity against Candida albicans cgmcc 2.2086 after 48 hrs by broth microdilution method; type: functional; conditions: cgmcc 2.2086, 48 h; summary of the method: as §3
Candida parapsilosis [27] = test: Antifungal activity against Candida parapsilosis cgmcc 2.3989 after 48 hrs by broth microdilution method; type: functional; conditions: Lodderomyces parapsilosis, cgmcc 2.3989, 48 h; summary of the method: as §4

## H-IIRRIRRII-NH2
Escherichia coli [1]
  MIC: 32 µM
[2]
  viability at 24 h, up to 64 µM: 70 to 80%
[3]
  MIC95: 32 µM
Candida albicans [4]
  MFC: > 64 µM
Candida albicans [5]
  MIC: 64 µM
Candida albicans [6]
  MIC: 64 µM
Staphylococcus aureus [7]
  MIC95: 64 µM
Candida albicans [8]
  MIC95: > 64 µM
Candida albicans [9]
  MFC: 64 µM
Staphylococcus aureus [10]
  MIC95: > 64 µM
Candida albicans [11]
  MFC: > 64 µM
Candida albicans [12]
  MIC95: > 64 µM
Escherichia coli [13]
  MIC: 32 µM
Candida albicans [14]
  MIC95: 64 µM
Candida albicans [15]
  MIC95: > 64 µM
Candida tropicalis
  MIC95: 4 µM
Escherichia coli [16]
  MIC: 32 µM
[17]
  MBC: > 64 µM
[18]
  MBC: > 64 µM
Candida albicans [19]
  MIC95: > 64 µM
Candida albicans [20]
  MIC: 64 µM
Candida albicans [21]
  MIC95: 64 µM
Candida parapsilosis [22]
  MFC: > 64 µM
Pichia kudriavzevii
  MIC95: 16 µM
Escherichia coli [23]
  MBC: 32 µM
Escherichia coli [24]
  MIC: 64 µM
Salmonella typhimurium
  MBC: > 64 µM
Candida albicans [25]
  MFC: > 64 µM
Candida albicans [26]
  MIC95: 64 µM
Candida parapsilosis [27]
  MIC95: > 64 µM

## H-FFRRFRRFF-NH2
Escherichia coli [1]
  MIC: 8 µM
[2]
  viability at 24 h, up to 64 µM: 70 to 80%
[3]
  MIC95: 32 µM
Candida albicans [4]
  MFC: 32 µM
Candida albicans [5]
  MIC: 8 µM
Candida albicans [6]
  MIC: 16 µM
Staphylococcus aureus [7]
  MIC95: 8 µM
Candida albicans [8]
  MIC95: 16 µM
Candida albicans [9]
  MFC: 32 µM
Staphylococcus aureus [10]
  MIC95: 4 µM
Candida albicans [11]
  MFC: 32 µM
Candida albicans [12]
  MIC95: 32 µM
Escherichia coli [13]
  MIC: 8 µM
Candida albicans [14]
  MIC95: 16 µM
Candida albicans [15]
  MIC95: 4 µM
Candida tropicalis
  MIC95: 4 µM
Escherichia coli [16]
  MIC: 8 µM
[17]
  MBC: 8 µM
[18]
  MBC: 64 µM
Candida albicans [19]
  MIC95: 16 µM
Candida albicans [20]
  MIC: 32 µM
Candida albicans [21]
  MIC95: 16 µM
Candida parapsilosis [22]
  MFC: > 64 µM
Pichia kudriavzevii
  MIC95: 4 µM
Escherichia coli [23]
  MBC: 8 µM
Escherichia coli [24]
  MIC: 8 µM
Salmonella typhimurium
  MBC: 8 µM
Candida albicans [25]
  MFC: 8 µM
Candida albicans [26]
  MIC95: 16 µM
Candida parapsilosis [27]
  MIC95: > 64 µM

## H-RLRLLLRLR-NH2
Escherichia coli [1]
  MIC: 4 µM
[2]
  viability at 24 h, up to 64 µM: 70 to 80%
[3]
  MIC95: 4 µM
Candida albicans [4]
  MFC: 4 µM
Candida albicans [5]
  MIC: 8 µM
Candida albicans [6]
  MIC: 16 µM
Staphylococcus aureus [7]
  MIC95: 8 µM
Candida albicans [8]
  MIC95: 8 µM
Candida albicans [9]
  MFC: 16 µM
Staphylococcus aureus [10]
  MIC95: 8 µM
Candida albicans [11]
  MFC: 16 µM
Candida albicans [12]
  MIC95: 4 µM
Escherichia coli [13]
  MIC: 4 µM
Candida albicans [14]
  MIC95: 8 µM
Candida albicans [15]
  MIC95: 16 µM
Candida tropicalis
  MIC95: 2 µM
Escherichia coli [16]
  MIC: 4 µM
[17]
  MBC: 8 µM
[18]
  MBC: 8 µM
Candida albicans [19]
  MIC95: 8 µM
Candida albicans [20]
  MIC: 8 µM
Candida albicans [21]
  MIC95: 8 µM
Candida parapsilosis [22]
  MFC: > 64 µM
Pichia kudriavzevii
  MIC95: 8 µM
Escherichia coli [23]
  MBC: 8 µM
Escherichia coli [24]
  MIC: 4 µM
Salmonella typhimurium
  MBC: 8 µM
Candida albicans [25]
  MFC: 16 µM
Candida albicans [26]
  MIC95: 8 µM
Candida parapsilosis [27]
  MIC95: > 64 µM

## H-RIRIIIRIR-NH2
Escherichia coli [1]
  MIC: 8 µM
[2]
  viability at 24 h, up to 64 µM: 70 to 80%
[3]
  MIC95: 4 µM
Candida albicans [4]
  MFC: 2 µM
Candida albicans [5]
  MIC: 4 µM
Candida albicans [6]
  MIC: 4 µM
Staphylococcus aureus [7]
  MIC95: 4 µM
Candida albicans [8]
  MIC95: 4 µM
Candida albicans [9]
  MFC: 4 µM
Staphylococcus aureus [10]
  MIC95: 4 µM
Candida albicans [11]
  MFC: 8 µM
Candida albicans [12]
  MIC95: 2 µM
Escherichia coli [13]
  MIC: 8 µM
Candida albicans [14]
  MIC95: 4 µM
Candida albicans [15]
  MIC95: 2 µM
Candida tropicalis
  MIC95: 2 µM
Escherichia coli [16]
  MIC: 8 µM
[17]
  MBC: 8 µM
[18]
  MBC: 16 µM
Candida albicans [19]
  MIC95: 2 µM
Candida albicans [20]
  MIC: 4 µM
Candida albicans [21]
  MIC95: 2 µM
Candida parapsilosis [22]
  MFC: 16 µM
Pichia kudriavzevii
  MIC95: 2 µM
Escherichia coli [23]
  MBC: 8 µM
Escherichia coli [24]
  MIC: 8 µM
Salmonella typhimurium
  MBC: 8 µM
Candida albicans [25]
  MFC: 2 µM
Candida albicans [26]
  MIC95: 4 µM
Candida parapsilosis [27]
  MIC95: 8 µM

Source: ChEMBL document CHEMBL4177755, “Combating Drug-Resistant Fungi with Novel Imperfectly Amphipathic Palindromic Peptides” (J Med Chem, 2018)
